In brackets after ≈: the same amount, converted by molar mass. Activity calls are given as the source filed them. The rule behind the calls is not given here.
How the values were obtained:
Helicobacter pylori [1] = assay: Antibacterial activity against Helicobacter pylori Hp 26695; type: functional
Procedure, shortened: (§1)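 Minimum bactericidal concentration (MBC), expressed in µM, determined against H. pylori reference strain Hp 26695 and the clinical isolates v1254 and v1354. Both isolates are resistant to metronidazole and clarithromycin. Amoxicillin, clarithromycin and metronidazole served as standard antimicrobial comparators.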

Helicobacter pylori [2] = assay: Antibacterial activity against multidrug-resistant Helicobacter pylori v1354; type: functional; procedure, shortened: as §1
Helicobacter pylori [3] = assay: Antibacterial activity against multidrug-resistant Helicobacter pylori v1254; type: functional; procedure, shortened: as §1
Helicobacter pylori [4] = assay: Inhibition of Helicobacter pylori invasion into human AGS cells at 2.5 uM after 6 hrs; type: functional
Procedure, shortened: (§2)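 AGS cells, untreated or treated with compound, then infected with H. pylori at MOI 50 for 6 h. Bacterial adhesion to, or invasion into, the cells was measured. Compounds tested at 2.5, 5.0 and 10.0 µM. DMSO vehicle and antibiotic controls at 2.5 µM. Values are mean ± SD of at least six independent experiments; Student's t-test against DMSO-treated cells.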

Helicobacter pylori [5] = assay: Inhibition of Helicobacter pylori-induced inflammation in human AGS cells assessed as reduction of IL-8 production at 10 uM by ELISA; type: functional
Procedure, shortened: (§3)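 IL-8 in culture supernatants measured from H. pylori-infected AGS cells pre-treated with compound at 2.5, 5.0 or 10.0 µM. Inhibition calculated against DMSO control-treated cells. Values are mean ± SD of at least three independent experiments.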

Helicobacter pylori [6] = assay: Inhibition of Helicobacter pylori-induced inflammation in human AGS cells assessed as reduction of NF-kappaB activity at 2.5 uM after 6 hrs by luciferase reporter gene assay relative to control; type: functional
Procedure, shortened: (§4)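 AGS cells transfected with an NF-κB luciferase reporter construct. Cells were treated with compound (2.5–10 µM) and infected with H. pylori, then luciferase expression was measured. Activity is expressed relative to DMSO-treated control. Antibiotics at 2.5 µM served as reference. Values are mean ± SD of at least three independent experiments.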

Helicobacter pylori [7] = assay: Inhibition of sHelicobacter pylori adhesion into human AGS cells at 2.5 uM after 6 hrs; type: functional; procedure, shortened: as §2
Helicobacter pylori [8] = assay: Inhibition of Helicobacter pylori-induced inflammation in human AGS cells assessed as reduction of NF-kappaB activity after 6 hrs by luciferase reporter gene assay relative to control; type: functional; procedure, shortened: as §4
Helicobacter pylori [9] = assay: Inhibition of Helicobacter pylori invasion into human AGS cells at 5 uM after 6 hrs; type: functional; procedure, shortened: as §2
AGS = assay: Cytotoxicity against human AGS cells assessed as cell viability at 0.5 ug/ml by MTT assay; type: cell-based; settings: in the assay text read “0.5 mg/ml” for “0.5 ug/ml”
Procedure, shortened: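 MTT viability assay on AGS human gastric epithelial cells, run at 0.5 mg/ml, the top concentration used in the H. pylori growth test.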

Helicobacter pylori [10] = assay: Inhibition of Helicobacter pylori-induced inflammation in human AGS cells assessed as reduction of NF-kappaB activity at 5 uM after 6 hrs by luciferase reporter gene assay relative to control; type: functional; procedure, shortened: as §4
Helicobacter pylori [11] = assay: Inhibition of Helicobacter pylori-induced inflammation in human AGS cells assessed as reduction of NF-kappaB activity at 10 uM after 6 hrs by luciferase reporter gene assay relative to control; type: functional; procedure, shortened: as §4
Helicobacter pylori [12] = assay: Inhibition of Helicobacter pylori adhesion into human AGS cells at 5 uM after 6 hrs; type: functional; procedure, shortened: as §2
Helicobacter pylori [13] = assay: Inhibition of Helicobacter pylori invasion into human AGS cells at 10 uM after 6 hrs; type: functional; procedure, shortened: as §2
Helicobacter pylori [14] = assay: Inhibition of Helicobacter pylori-induced inflammation in human AGS cells assessed as reduction of IL-8 production at 2.5 uM by ELISA; type: functional; procedure, shortened: as §3
Helicobacter pylori [15] = assay: Inhibition of Helicobacter pylori-induced inflammation in human AGS cells assessed as reduction of IL-8 production at 5 uM by ELISA; type: functional; procedure, shortened: as §3
Helicobacter pylori [16] = assay: Inhibition of Helicobacter pylori adhesion into human AGS cells at 10 uM after 6 hrs; type: functional; procedure, shortened: as §2

Structure (SMILES) | MBC (Helicobacter pylori [1]) [µM] | MBC (Helicobacter pylori [2]) [µM] | MBC (Helicobacter pylori [3]) [µM] | inhibition at 2.5 µM (Helicobacter pylori [4]) [%] | inhibition at 10 µM (Helicobacter pylori [5]) [%] | inhibition (Helicobacter pylori [6]) | inhibition at 2.5 µM (Helicobacter pylori [7]) [%] | inhibition (Helicobacter pylori [8]) | Activity (AGS) | inhibition at 10 µM (Helicobacter pylori [11]) [%] | inhibition at 5 µM (Helicobacter pylori [12]) [%] | inhibition at 2.5 µM (Helicobacter pylori [6]) [%] | inhibition at 2.5 µM (Helicobacter pylori [14]) [%] | inhibition at 5 µM (Helicobacter pylori [15]) [%] | inhibition (Helicobacter pylori [9]) | inhibition (Helicobacter pylori [4]) | inhibition (Helicobacter pylori [13]) | further results
CC[C@H]1OC(=O)[C@H](C)[C@@H](O[C@H]2C[C@@](C)(OC)[C@@H](O)[C@H](C)O2)[C@H](C)[C@@H](O[C@@H]2O[C@H](C)C[C@H](N(C)C)[C@H]2O)[C@](C)(OC)C[C@@H](C)C(=O)[C@H](C)[C@@H](O)[C@]1(C)O [CLARITHROMYCIN] | 1.6 (≈ 1.2 µg/mL) | 25 (≈ 18.7 µg/mL) | 50 (≈ 37.4 µg/mL) | > 90 | 81.9 | inactive |  |  |  |  |  |  |  |  |  |  |  | 
COc1cc(/C=C/C(=O)c2cc(OC)c(OC)c(OC)c2)ccc1O | 12.5 (≈ 4.3 µg/mL) | 12.5 (≈ 4.3 µg/mL) | 12.5 (≈ 4.3 µg/mL) | 57.6 |  |  | 88.2 | Dose-dependent effect | Non-toxic | 99.9 | 98.8 | 86.1 |  |  |  |  |  | inhibition at 5 µM (Helicobacter pylori [9]): 91%; inhibition at 5 µM (Helicobacter pylori [10]): 98.6%; inhibition at 10 µM (Helicobacter pylori [13]): 100%
CC1(C)S[C@@H]2[C@H](NC(=O)[C@H](N)c3ccc(O)cc3)C(=O)N2[C@H]1C(=O)O [AMOXICILLIN] | 12.5 (≈ 4.57 µg/mL) | 12.5 (≈ 4.57 µg/mL) | 12.5 (≈ 4.57 µg/mL) | > 90 | 81.9 | inactive |  |  |  |  |  |  |  |  |  |  |  | 
Cc1ncc([N+](=O)[O-])n1CCO [METRONIDAZOLE] | 25 (≈ 4.28 µg/mL) | 800 (≈ 137 µg/mL) | 400 (≈ 68.5 µg/mL) | 20 | 81.9 | inactive |  |  |  |  |  |  |  |  |  |  |  | 
COc1ccc(/C=C/C(=O)c2cc(OC)c(OC)c(OC)c2)cc1 | 100 (≈ 32.8 µg/mL) | 100 (≈ 32.8 µg/mL) | 100 (≈ 32.8 µg/mL) |  | 59.4 |  |  | Dose-dependent effect | Non-toxic | 66 |  | 14.7 | 8 | 23.4 | Active | inactive | Active | inhibition (Helicobacter pylori [16]): Active; inhibition (Helicobacter pylori [12]): Active
COc1cccc(/C=C/C(=O)c2cc(OC)c(OC)c(OC)c2)c1OC | 25 (≈ 8.96 µg/mL) | 25 (≈ 8.96 µg/mL) | 50 (≈ 17.9 µg/mL) |  | 87 |  | 66.6 | Dose-dependent effect | Non-toxic | 90.6 | 73.3 | 39.8 | 24.6 | 65.2 | Active | inactive | Active | inhibition at 10 µM (Helicobacter pylori [16]): 99.9%

— ChEMBL document CHEMBL1221347, “Identification of 3',4',5'-trimethoxychalcone analogues as potent inhibitors of Helicobacter pylori-induced inflammation in human gastric epithelial cells” (Bioorg Med Chem Lett, 2010)
